Assay results from ChEMBL document CHEMBL1123623, “Synthesis of some [N-(2-haloalkyl)amino]tetralin derivatives as potential irreversible labels for bovine anterior pituitary D2 dopamine receptors” (J Med Chem, 1987).

What was measured:
[1] = target: T1, D(2) dopamine receptor (Bos taurus, UniProt P20288); test: Ability to displace [3H]spiperone binding from anterior pituitary Dopamine receptor D2 in the absence of GTP; NA means inactive
Procedure, shortened: (§1)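 Bovine anterior pituitary membranes; displacement of [3H]spiperone (ca. 500 pM) with no GTP added. Specific binding defined with 3.3 μM (+)-butaclamol; buffer with 0.1% ascorbic acid in place of dithiothreitol. Triplicate points; IC50 corrected for [3H]spiperone concentration, plus pseudo Hill coefficient. Mean ± SEM (n ≥ 3) or mean ± range (n = 2).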

[2] = target: T1, D(2) dopamine receptor; test: Ability to displace [3H]spiperone binding from anterior pituitary Dopamine receptor D2 in the presence of 100 uM GTP
Procedure, shortened: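 [3H]spiperone (ca. 500 pM) displacement in bovine anterior pituitary membranes in the presence of 100 μM GTP. Nonspecific binding set with 3.3 μM (+)-butaclamol; 0.1% ascorbic acid replaced dithiothreitol. Points in triplicate; IC50 corrected for radioligand concentration, with pseudo Hill coefficient. Mean ± SEM (n ≥ 3) or mean ± range (n = 2).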

[3] = target: T1, D(2) dopamine receptor; test: Ability to displace [3H]spiperone binding from anterior pituitary Dopamine receptor D2 in the absence of GTP; procedure, shortened: as §1

T1 sequence (P20288 whole entry): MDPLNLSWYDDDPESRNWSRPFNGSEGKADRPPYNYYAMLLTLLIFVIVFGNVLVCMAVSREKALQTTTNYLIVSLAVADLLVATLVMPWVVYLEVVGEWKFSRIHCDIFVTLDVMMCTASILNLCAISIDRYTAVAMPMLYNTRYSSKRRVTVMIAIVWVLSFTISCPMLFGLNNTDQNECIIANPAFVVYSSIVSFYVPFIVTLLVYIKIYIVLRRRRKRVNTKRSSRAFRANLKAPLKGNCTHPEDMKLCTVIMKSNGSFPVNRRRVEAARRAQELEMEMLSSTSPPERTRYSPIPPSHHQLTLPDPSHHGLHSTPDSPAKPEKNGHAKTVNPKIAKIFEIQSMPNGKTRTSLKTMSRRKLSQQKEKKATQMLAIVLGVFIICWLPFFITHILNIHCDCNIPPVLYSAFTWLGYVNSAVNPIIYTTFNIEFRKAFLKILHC

O=C(CCl)NC1CCc2cc(O)c(O)cc2C1 (stereo not given)
IC50 [1]: Not Active

CCCN(CCCl)C1CCc2cc(O)c(O)cc2C1 (stereo not given)
IC50 [2]: 260 nM
IC50 [3]: 76 nM

CN(CCCl)C1CCc2cc(O)ccc2C1 (stereo not given)
IC50 [3]: 2970 nM

COc1cc2c(cc1OC)CC(NCCCl)CC2.Cl (stereo not given)
IC50 [1]: Not Active

CCCN(CCBr)C1CCc2cc(O)c(O)cc2C1 (stereo not given)
IC50 [2]: > 100000 nM
IC50 [3]: 1970 nM

CCCN(CCCl)C1CCc2cc(OC)c(OC)cc2C1.Cl (stereo not given)
IC50 [1]: Not Active

Oc1cc2c(cc1O)CC(NCCBr)CC2 (stereo not given)
IC50 [2]: 420 nM
IC50 [3]: 170 nM

COc1cc2c(cc1OC)CC(NCCO)CC2.Cl (stereo not given)
IC50 [1]: Not Active

CN(CCCl)C1CCc2c(ccc(O)c2O)C1 (stereo not given)
IC50 [2]: > 100000 nM
IC50 [3]: 32200 nM

Oc1cc2c(cc1O)CC(NCCCl)CC2 (stereo not given)
IC50 [2]: > 100000 nM
IC50 [3]: 300 nM

CN(CCCl)C1CCc2cc(O)c(O)cc2C1 (stereo not given)
IC50 [2]: 3720 nM
IC50 [3]: 1820 nM

Br.CCCN(CC(C)Br)C1CCc2cc(O)c(O)cc2C1 (stereo not given)
IC50 [1]: Not Active

CCCN(CCO)C1CCc2cc(O)c(O)cc2C1 (stereo not given)
IC50 [2]: 2420 nM
IC50 [3]: 420 nM

CC(Br)CNC1CCc2cc(O)c(O)cc2C1 (stereo not given)
IC50 [2]: 1010 nM
IC50 [3]: 300 nM

CCCN(CCO)C1CCc2cc(OC)c(OC)cc2C1 (stereo not given)
IC50 [1]: Not Active

COc1cc2c(cc1OC)CC(NC(=O)CCl)CC2 (stereo not given)
IC50 [1]: Not Active

CCCN(C(=O)CCl)C1CCc2cc(OC)c(OC)cc2C1 (stereo not given)
IC50 [1]: Not Active
